Measured values as given in ChEMBL document CHEMBL1132342, “Novel hypotensive agents from Verbesina caracasana. 6. Synthesis and pharmacology of caracasandiamide” (1999).

Key:
Rattus norvegicus [1] = assay: Maximum rate of rise of the left ventricular isovolumetric pressure was measured after iv administration of 50 ug/Kg in anesthetized rats; type: functional, Heart left ventricle
In short: (§1)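 Urethane-anesthetized (10% w/v, […] ip in saline) adult male Wistar rats, trachea cannulated, breathing spontaneously, 37 °C. Femoral artery catheter for blood pressure, femoral vein for dosing. Sequential iv doses 50–3200 µg/kg (ratio 2.0) in saline, each given after parameters returned to baseline. Peak changes recorded; means ± SE, n = 12 (n = 7 at 3200 µg/kg).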

Rattus norvegicus [2] = assay: Change in heart rate after iv administration of 400 ug/Kg in anesthetized rats; type: functional
In short: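 Adult male Wistar rats under ip ethylurethane (10% w/v in saline, 1 mL/kg) with tracheal cannula and spontaneous breathing, kept at 37 °C. Arterial BP was recorded by femoral artery catheter; compound in saline (50 µL) was given via femoral vein at 50–3200 µg/kg, ratio 2.0. Peak change is given as mean ± SE, n = 12 (n = 7 at 3200 µg/kg).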

Rattus norvegicus [3] = assay: Maximum rate of rise of the left ventricular isovolumetric pressure was measured after iv administration of 3200 ug/Kg in anesthetized rats; type: functional, Heart left ventricle; in short: as §1
Rattus norvegicus [4] = assay: Change in heart rate after iv administration of 4.12 uM/Kg in anesthetized rats; type: functional
Rattus norvegicus [5] = assay: Change in stroke volume after iv administration of 3200 ug/Kg in anesthetized rats; type: functional
In short: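 Male Wistar rats (299 ± 3 g) were anesthetized with ethylurethane ip, tracheally cannulated and breathing spontaneously, at 37 °C, and stabilized for 60 min. Doses of 50-3200 µg/kg (ratio 2.0) in saline were injected by femoral vein, 50 µL each. Recordings: femoral arterial BP, electromagnetic abdominal-aortic flow, SV from integrated pulsatile flow, polygraphic RF. Peak changes, mean ± SE, n = 12 (n = 7 at 3200).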

Rattus norvegicus [6] = assay: Change in heart rate after iv administration of 1600 ug/Kg in the presence of isoprenaline (agonist) in anesthetized rats; type: functional
In short: (§2)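 Urethane-anesthetized male Wistar rats (16 rats, two equal groups) received 400 or 1600 µg/kg compound iv. Cardiovascular responses to iv agonist boluses (noradrenaline 1 µg/kg, acetylcholine 2.50 µg/kg, adrenaline, isoprenaline) were measured before and after compound dosing. Peak responses are given as mean ± SE; p < 0.05 versus control mean.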

Rattus norvegicus [7] = assay: Change in heart rate after iv administration of 800 ug/kg compound (treatment with reserpine(5 mg/kg/day for 2 days, ip))in anesthetized rats; type: functional
In short: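 Urethane-anesthetized male Wistar rats, 6 per group, received iv doses of 200-1600 µg/kg (ratio 2.0) given alone or under a pretreatment. Pretreatments were continuous iv papaverine infusion (1 mg/kg/min), reserpine 5 mg/kg/day ip for 2 days, or hexamethonium 5 mg/kg iv. Peak changes in femoral arterial BP and HR were recorded; values are mean ± SE.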

Rattus norvegicus [8] = assay: Change in heart rate after iv administration of 1600 ug/Kg in the presence of acetylcholine (agonist) in anesthetized rats; type: functional; in short: as §2

SMILES: COc1ccc(C2C(c3ccc(OC)c(OC)c3)[C@H](C(=O)NCCCC/N=C(\N)NCC=C(C)C)[C@@H]2C(=O)NCCCC/N=C(\N)NCC=C(C)C)cc1OC (some centres not stated) [CARACASANDIAMIDE]
- Change in dP/dt (Rattus norvegicus [1]): 17%
- dP/dt (Rattus norvegicus [1]): 1070 mmHg s-1
- Change in heart rate (Rattus norvegicus [2]): -4%
- Heart rate (Rattus norvegicus [2]): -16 beats min-1
- Change in dP/dt (Rattus norvegicus [3]): 77%
- dP/dt (Rattus norvegicus [3]): 4708 mmHg s-1
- Heart rate (Rattus norvegicus [4]): -35 beats min-1
- Change in stroke volume (Rattus norvegicus [5]): -58%
- Stroke volume (Rattus norvegicus [5]): -117 µL
- Heart rate (Rattus norvegicus [6]): 79 beats min-1
- Heart rate (Rattus norvegicus [7]): -9 beats min-1
- Heart rate (Rattus norvegicus [8]): -34 beats min-1
